Bioassay records deposited in PubChem BioAssay by The Scripps Research Institute Molecular Screening Center.
ADAM17 inh: ADAM17 inhibitors, primary screen, biochemical, QFRET | Disintegrin and metalloproteinase domain-containing protein 17 (Homo sapiens), P78536 | recombinant ADAM17, EDANS/DABCYL FRET peptide cleavage | inhibition, % at 6.95 µM | actives 0.83% (n = 370,000) | AID 720648, 2013;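 active means inhibition above the mean of compounds lying between control limits plus 3 SD, set per campaign, cut at about 8.5% in these data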;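 further: 0% = DMSO-only wells as the low control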
PLCb3 inh: human PLC-beta3 inhibitors, primary screen, biochemical, fluorescence; actives 0.18% (n = 370,000); inhibition, % at 12.2 µM; 1-phosphatidylinositol 4,5-bisphosphate phosphodiesterase beta-3 (Homo sapiens), Q01970; Purified PLC-beta3, fluorogenic substrate; AID 720704, 2013; in the data active means inhibition above about 11%;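 further: 0% = median of compound wells on plate and 100% = full blocker control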
PLC-gamma1 inh: PLC-gamma1 enzyme inhibitors, primary screen, biochemical, fluorescence, purified enzyme; AID 720700, 2013; fluorogenic substrate; inhibition, % at 12.2 µM; 1-phosphatidylinositol 4,5-bisphosphate phosphodiesterase gamma-1 (Homo sapiens), P19174; actives 0.84% (n = 370,000); in the data active means inhibition above about 9.5%
Tb MetRS inh: T. brucei MetRS inhibitors, primary screen, biochemical, luminescence; methionyl-tRNA synthetase (Trypanosoma brucei brucei); purified T. brucei MetRS, ATP depletion, Kinase-Glo luminescence; inhibition, % at 11.9 µM; actives 0.4% (n = 360,000);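 active means inhibition above a per-plate cutoff of the control wells' mean inhibition plus 3 SD, cut at about 5.5% in these data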;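 further: 0% = DMSO wells median and 100% = median of wells with control inhibitor compound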
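assay system = parasite MetRS enzyme | timing = 15 min preincubation, 2 h reaction, all 25 °C | evaluation = percent inhibition relative to median high and low control wells | medium = HEPES buffer containing pyrophosphatase, BSA, spermine, DTT | compound = single dose, 11.9 µM final nominal, 0.9% final DMSO | detection = Kinase-Glo luminescence, ATP depletion format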
ADAM10 inh: human ADAM10 inhibitors, primary screen, biochemical, QFRET, HTS; actives 0.62% (n = 370,000); AID 720582, 2013; recombinant ADAM10, EDANS/DABCYL FRET peptide cleavage, 3 h; inhibition, % at 7 µM;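 active means inhibition above a per-campaign cutoff equal to the mean of compounds falling between control-based bounds plus 3 SD, cut at about 20% in these data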;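 further: 0% = DMSO wells while the 100% control is not disclosed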
Tb MetRS conf: T. brucei MetRS inhibitors, confirmation, biochemical, luminescence; shares compounds with Tb MetRS inh; T. brucei MetRS enzyme, luminescence (ATP depletion); inhibition, % at 11.9 µM; actives 93% (n = 1,400); in the data active means inhibition above about 7%
Jurkat cytotox: Jurkat T cell cytotoxicity, cytotoxicity control for T. brucei MetRS inhibitor project, luminescence, high throughput; actives 12% (n = 1,400); inhibition, % at 8.3 µM; Jurkat cells viability, ATP luminescence; shares compounds with Tb MetRS inh; in the data active means inhibition above about 15%;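 further: 0% = vehicle and 100% = reference inhibitor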
Tb MetRS inh FP: T. brucei MetRS inhibitors, orthogonal assay for T. brucei MetRS inhibitor project, biochemical, fluorescence polarization | shares compounds with Tb MetRS inh | purified T. brucei MetRS | inhibition, % at 11.9 µM | actives 44% (n = 1,400) | AID 651607, 2012; in the data active means inhibition above about 17%;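 further: 0% = vehicle wells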
The depositor's hits bear a star; . = no result given; ! = not active in a repeat. An excerpt weighted towards active compounds, which were near 2.3% of everything screened.

SMILES	ADAM17 inh	PLCb3 inh	PLC-gamma1 inh	Tb MetRS inh	ADAM10 inh	Tb MetRS conf	Jurkat cytotox	Tb MetRS inh FP
Cc1ccc(C2CC2c2n[nH]c(=S)n2-c2ccc(C)cc2)cc1 (configuration not stated)	1	-2	-1	-1	14	.	.	.
COc1ccc(CCC(=O)Nc2nnc(C(C)(C)C)s2)cc1	-1	-3	4	0	6	.	.	.
Fc1cccc(CSc2nc3ncc(Cl)cc3[nH]2)c1	-1	-8	-5	6.4*	-3	7.3*	5	0
Clc1ccc2nc(COc3ccccc3)[nH]c2c1	2	-4	4	12*	11	24*	51*	21*
COC(=O)C(Cc1c[nH]c2ccccc12)NC(=O)c1cccs1 (configuration not stated)	-2	-7	1	0	-2	.	.	.
CC(C)CC1C(=O)N(Cc2cn(CCC3OCCO3)nn2)CCS(=O)(=O)N1Cc1ccc(-c2cccc(CO)c2)cc1 (configuration not stated)	0	2	0	0	6	.	.	.
COCCNC(=O)C1CC(=O)N(c2ccc(F)c(Cl)c2)C1 (configuration not stated)	-3	0	-1	0	-16	.	.	.
COc1ccc2nc(NC(=O)C3CCN(S(=O)(=O)c4cccs4)CC3)sc2c1	4	0	1	0	7	.	.	.
Cc1ccc(NC(=O)CN2CC(C)SC2=NC2CCCCC2)cc1 (configuration not stated)	-3	0	1	12*!	-6	25*	4	6
Cc1ccc2nc(-c3cccc(NC(=O)c4ccco4)c3)[nH]c2c1	-3	-10	-2	6.0*	2	9.1*	9	56*
S=C(NCCSCc1ccc(Cl)c(Cl)c1)Nc1ccccc1	6	-2	-1	41*	10	57*	-5	41*
CC1CCCCN1S(=O)(=O)Cc1ccccc1Cl (configuration not stated)	-2	-4	-1	0	5	.	.	.
O=C(Nc1ccccc1)Nc1nnc(CSCc2ccccc2Cl)s1	0	-37	0	12*	8	61*	-1	55*
O=C(Nc1ccncc1)Nc1cccc(C(F)(F)F)c1	0	-3	2	1	1	.	.	.
COc1cc(C2C(C#N)=C(N)Oc3cc(C)n(CC4CCCO4)c(=O)c32)cc2c1OCO2 (configuration not stated)	-5	-7	-4	78*	0	4	1	1
CCN(CC)S(=O)(=O)c1ccc(OC)c(NC(=O)c2ccc(-n3cncn3)c([N+](=O)[O-])c2)c1	0	-5	-1	37*	1	81*	1	50*
Cc1ccc(SCc2nc3ccccc3n2CC(=O)Nc2ccc(Cl)cc2)cc1	-2	6	1	17*	-1	22*	2	89*
CC(CCc1ccccc1)NC(=O)c1ccc(-n2cncn2)c([N+](=O)[O-])c1 (configuration not stated)	-2	-10	-2	26*	1	55*	5	31*
O=C(NC(=S)NNC(=O)c1cnccn1)c1ccc(Cl)cc1	1	-3	-2	5.9*	-2	2	6	-5
C[C@H](CO)N1C[C@H](C)[C@@H](CN(C)S(=O)(=O)c2ccccc2)Oc2ccc(NC(=O)Nc3ccccc3)cc2C1=O	3	-2	-1	7.2*	9	19*	-3	3
c1ccc(Nc2ccnc(Nc3ccccc3)n2)cc1	-2	-9	2	10*	6	24*	14	14
Cn1c(CC(=O)Nc2ccc(Cl)c(Cl)c2)nnc1SCC(=O)Nc1nccs1	-1	2	2	0	3	.	.	.
C[C@H](CO)N1C[C@H](C)[C@@H](CN(C)S(=O)(=O)c2ccc(F)cc2)Oc2ccc(NC(=O)Nc3ccccc3)cc2C1=O	6	-4	-2	2	11	.	.	.
O=C(NNC(=S)Nc1ccc(F)cc1)C1CC1c1ccc(Cl)cc1 (configuration not stated)	5	-34	3	48*	12	66*	6	41*
Cc1sc2nc(SCC(=O)NCCO)n(C)c(=O)c2c1C	1	3	1	0	3	.	.	.
SMILES	ADAM17 inh	PLCb3 inh	PLC-gamma1 inh	Tb MetRS inh	ADAM10 inh	Tb MetRS conf	Jurkat cytotox	Tb MetRS inh FP
COc1cccc(C(=O)c2c[nH]c(C(=O)NCCCN3CCOCC3)c2)c1	-1	-3	1	0	8	.	.	.
Cc1cc(NC(=O)CS(=O)(=O)c2cn(Cc3ccccc3Cl)c3ccccc23)no1	2	-9	-3	0	2	.	.	.
O=C1CC(SCc2nc3ccccc3[nH]2)C(=O)N1c1ccc(Cl)cc1 (configuration not stated)	-15	-112	-106	5.7*	-34	5.7*	-2	0
OC[C@@H]1CN(Cc2ccc(F)cc2)C[C@H](n2cnc3c(N4CCCC4)ncnc32)O1	-1	2	3	1	4	.	.	.
COc1ccc(CCN2C(=S)N(C)C(=O)C2CC(=O)Nc2ccc(OC)cc2)cc1 (configuration not stated)	5	3	0	44*	16	62*	-4	31*
O=C(O)c1ccc(-n2c(O)c(C=C3N=c4ccccc4=N3)sc2=S)cc1	-31	-158	-111	7.8*	-56	33*	-5	11
C[C@H](O)[C@@H]1C(=O)N2CCc3c([nH]c4ccccc34)[C@@H]2C[C@@H]1N(C)C(=O)c1cc(Cl)cc(Cl)c1	-83	-219	-162	13*	-362	46*	0	20*
COc1ccc(CSCCNC(=S)Nc2ccccc2)cc1Cl	7	-8	1	28*	11	41*	1	22*
O=[N+]([O-])c1ccc(O)c(/C=N/Nc2nc3ccccc3[nH]2)c1	1	4	0	9.5*	8	14*	98*	15
CC(C)CC1NC(=O)N(CC(=O)Nc2ccccc2-c2ccccc2)C1=O (configuration not stated)	-1	1	1	0	-1	.	.	.
COc1ccc(N2CCN(CCNC(=O)Nc3ccc(Cl)cc3)CC2)cc1	-3	0	-1	12*	9	25*	7	13
CN(C)S(=O)(=O)c1cccc(NC(=O)c2ccc(-n3cncn3)c([N+](=O)[O-])c2)c1	-1	-3	3	43*	4	78*	5	50*
